Results published in ChEMBL document CHEMBL1129044, “Potent, selective tetrahydro-beta-carboline antagonists of the serotonin 2B (5HT2B) contractile receptor in the rat stomach fundus” (J Med Chem, 1996).

Experiments:
[1] = target: 5-hydroxytryptamine receptor 2B (Rattus norvegicus) (UniProt P30994); test: Binding affinity analysed for 5-HT 2B receptor in rat stomach fundus; type: tissue-based
Summary of the method: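 Rat stomach fundus strips (5HT2B): isometric contraction recorded as grams of force. Control cumulative serotonin concentration–response curve, then 1 h incubation with a single antagonist concentration per tissue, then serotonin curve repeated. K_B = [B]/(dose ratio − 1), where dose ratio is agonist ED50 with antagonist over control ED50. Reported as −log K_B.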

[2] = target: Serotonin receptor 2a and 2b (5HT2A and 5HT2B) (Rattus norvegicus) (UniProt P30994+P14842); test: Relative binding to serotonin receptors 5-HT-2B and 5-HT-2A (Ratio of […] Ki); type: protein assay
Serotonin receptor 2a and 2b (5HT2A and 5HT2B) (Rattus norvegicus), sequence (P14842 whole entry, looked up): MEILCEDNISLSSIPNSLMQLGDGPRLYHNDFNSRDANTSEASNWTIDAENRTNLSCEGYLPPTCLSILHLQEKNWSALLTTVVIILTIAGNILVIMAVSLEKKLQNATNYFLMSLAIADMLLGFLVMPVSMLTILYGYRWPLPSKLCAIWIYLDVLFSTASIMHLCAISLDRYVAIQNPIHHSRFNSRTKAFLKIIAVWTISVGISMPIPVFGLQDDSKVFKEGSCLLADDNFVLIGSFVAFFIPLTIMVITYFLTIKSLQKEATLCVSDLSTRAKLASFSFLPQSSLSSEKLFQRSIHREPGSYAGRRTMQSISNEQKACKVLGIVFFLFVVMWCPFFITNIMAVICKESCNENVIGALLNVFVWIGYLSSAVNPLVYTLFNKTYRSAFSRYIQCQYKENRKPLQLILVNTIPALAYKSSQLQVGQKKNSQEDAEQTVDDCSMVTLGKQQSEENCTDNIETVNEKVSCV
Serotonin receptor 2a and 2b (5HT2A and 5HT2B) (Rattus norvegicus), sequence (P30994 whole entry, looked up): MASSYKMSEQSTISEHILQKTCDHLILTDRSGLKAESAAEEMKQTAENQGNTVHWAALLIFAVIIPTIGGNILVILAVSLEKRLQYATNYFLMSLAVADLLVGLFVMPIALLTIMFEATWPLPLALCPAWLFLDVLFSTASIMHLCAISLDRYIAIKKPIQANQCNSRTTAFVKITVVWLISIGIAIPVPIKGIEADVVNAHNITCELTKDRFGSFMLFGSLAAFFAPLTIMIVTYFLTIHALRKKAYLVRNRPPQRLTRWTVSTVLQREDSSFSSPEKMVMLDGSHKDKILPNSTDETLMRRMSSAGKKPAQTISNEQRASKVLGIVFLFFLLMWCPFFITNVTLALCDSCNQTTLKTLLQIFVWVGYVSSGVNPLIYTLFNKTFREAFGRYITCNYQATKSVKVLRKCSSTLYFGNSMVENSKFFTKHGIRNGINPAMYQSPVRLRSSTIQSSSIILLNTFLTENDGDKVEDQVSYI

Rattus norvegicus = species on record: Rattus norvegicus; test: Relative binding to serotonin receptors 5-HT-2B to 5-HT2C (Ratio of […] Ki)
[3] = target: T1, 5-hydroxytryptamine receptor 2A (Rattus norvegicus, UniProt P14842); test: Binding affinity for 5-HT 2A in rat […]; type: tissue-based
T1 sequence (P14842 whole entry): as the sequence (P14842 whole entry, looked up) above

[4] = target: T1, 5-hydroxytryptamine receptor 2A; test: Binding affinity analysed on 5-HT 2A in rat […].; type: tissue-based
[5] = target: 5-HT2C receptor (Mus musculus); test: Binding affinity towards 5-HT 2C receptor of mouse
[6] = target: 5-hydroxytryptamine receptor 2A (Rattus norvegicus) (UniProt P14842); test: Binding affinity analysed towards 5-HT 2A in rat jugular vein
5-hydroxytryptamine receptor 2A (Rattus norvegicus), sequence (P14842 whole entry): as the sequence (P14842 whole entry, looked up) above
Summary of the method: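 Rat external jugular vein (5HT2A), cannulated in situ and kept in Krebs' bicarbonate buffer; isometric contraction recorded. Control cumulative serotonin curve, 1 h with one antagonist concentration per tissue, serotonin curve repeated. K_B = [B]/(dose ratio − 1) from the agonist ED50 shift. Expressed as −log K_B.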

[7] = target: 5-hydroxytryptamine receptor 2A (Rattus norvegicus) (UniProt P14842)
[8] = target: 5-hydroxytryptamine receptor 2A (Rattus norvegicus) (UniProt P14842); remark: listed apart in the source

5-hydroxytryptamine receptor 2B (Rattus norvegicus), sequence (P30994 whole entry): as the sequence (P30994 whole entry, looked up) above

Row | Structure (SMILES) | -Log KB [1] | further results
1 | CCOc1ccc(CC2NCCc3c2[nH]c2ccccc32)cc1OCC (stereo unspecified) | 8.57 | –
2 | COc1ccc(CC2NCCc3c2[nH]c2ccc(C)c(F)c32)cc1OC (stereo unspecified) | 9.3 | –
3 | Cn1ccc2cc(NC(=O)Nc3cccnc3)ccc21 | 7.4 | Ratio [2]: > 158; Ratio (Rattus norvegicus): 3.5; Ki [3]: > 6310 nM
4 | COc1ccc(CC2NCCc3c2[nH]c2ccc(F)cc32)cc1OC (stereo unspecified) | 8.49 | –
5 | Cc1cc(NC(=O)Nc2ccc3c(ccn3C)c2)sn1 | 7.95 | –
6 | Brc1cccc2c1NC1C(Cc3cccc4ccccc34)NCCC21 (stereo unspecified) | 9.1 | –
7 | COc1ccc(CC2NCCc3c2[nH]c2ccc(C)cc32)cc1O (stereo unspecified) | 9.23 | –
8 | COc1cc2c(cc1OC)CN1CCc3c([nH]c4ccccc34)[C@@H]1C2 | < 6.52 | –
9 | COc1ccc(CCC2NCCc3c2[nH]c2ccccc32)cc1OC (stereo unspecified) | 7.07 | –
10 | COc1cc(CC2NCCc3c2[nH]c2ccc(C)cc32)cc([N+](=O)[O-])c1OC (stereo unspecified) | 8.55 | –
11 | Cc1ccc2[nH]c3c(c2c1)CCN(C)C3Cc1cccc2ccccc12 (stereo unspecified) | 7.52 | –
12 | Cc1ccc2[nH]c3c(c2c1)CCNC3Cc1cc(F)cc(F)c1 (stereo unspecified) | 9.05 | –
13 | COc1ccc(CN2CCc3c([nH]c4ccccc34)C2)cc1OC | < 5.52 | –
14 | COc1ccc(CC2NCCc3c2[nH]c2ccc(C4CCCCC4)cc32)cc1OC (stereo unspecified) | < 7.5 | –
15 | O=C(O)c1ccc2c(c1)C1CCNC(Cc3cccc4ccccc34)C1N2 (stereo unspecified) | < 7.5 | –
16 | CN1CC[C@@H]2CN3CCc4cccc(c43)[C@@H]2C1 | 7.34 | Ki [4]: 631 nM
17 | COc1ccc(CC2NCCc3c2[nH]c2ccc(Br)cc32)cc1OC (stereo unspecified) | 8.8 | –
18 | COc1ccc(CC2c3c(c4cc(C)ccc4n3C)CCN2C)c(Cl)c1OC (stereo unspecified) | < 7.52 | –
19 | CCCCc1ccc2[nH]c3c(c2c1)CCNC3Cc1ccc(OC)c(OC)c1 (stereo unspecified) | < 7.5 | –
20 | CCCc1ccc2[nH]c3c(c2c1)CCNC3Cc1ccc(OC)c(OC)c1 (stereo unspecified) | 8.64 | –
21 | c1ccc2c3c([nH]c2c1)CNCC3 | < 5.52 | –
22 | COc1cccc2c1NC1C(Cc3cccc4ccccc34)NCCC21 (stereo unspecified) | 9.72 | –
23 | COc1cc(CC2NCCc3c2[nH]c2ccccc32)cc(OC)c1OC (stereo unspecified) | 8.1 | –
24 | COc1ccc(CC2NCCc3c2[nH]c2ccc(I)cc32)cc1OC (stereo unspecified) | 9.52 | –
25 | COc1ccc(CC2NCCc3c2[nH]c2c(C)cccc32)cc1OC (stereo unspecified) | 9 | –
26 | Clc1ccc2c(c1)C1CCNC(Cc3cccc4ccccc34)C1N2 (stereo unspecified) | 9.16 | –

Row | Structure (SMILES) | -Log KB [1] | further results
27 | Clc1ccc(CC2NCCc3c2[nH]c2ccccc32)cc1Cl (stereo unspecified) | 8.22 | –
28 | COc1ccc(CC2NCCc3c2[nH]c2ccc(C)cc32)cc1F (stereo unspecified) | 9.42 | –
29 | COc1ccc(CC2NCCc3c2[nH]c2cc(C)c(C)cc32)cc1OC (stereo unspecified) | 9.71 | Ki [3]: 4.68 nM
30 | COc1ccc(CC2NCCc3c2[nH]c2c(F)cc(F)cc32)cc1OC (stereo unspecified) | 9.6 | –
31 | Cc1ccc2[nH]c3c(c2c1)CCNC3CC1CCCCC1 (stereo unspecified) | 8.32 | –
32 | c1ccc2c3c([nH]c2c1)[C@@H]1C[C@@H]2CCCC[C@H]2CN1CC3 | 7.26 | –
33 | COc1ccc(CC2NCC(C)c3c2[nH]c2c(C)cccc32)cc1OC (stereo unspecified) | 9.29 | –
34 | c1ccc(CC2NCCc3c2[nH]c2ccccc32)cc1 (stereo unspecified) | 7.61 | –
35 | COc1ccc(OC)c(CC2NCCc3c2[nH]c2ccccc32)c1 (stereo unspecified) | 7.75 | –
36 | COc1ccc(CC2NCCc3c2[nH]c2ccc(C)cc32)cc1OC (stereo unspecified) | – | Ki [3]: 22.4 nM
37 | COc1ccc(CC2NCCc3c2[nH]c2ccc(C(C)C)cc32)cc1OC (stereo unspecified) | 8.5 | –
38 | Cc1ccc(CC2NCCc3c2[nH]c2ccccc32)cc1 (stereo unspecified) | 7.84 | –
39 | c1ccc2c(CC3NCCc4c3[nH]c3ccccc43)cccc2c1 (stereo unspecified) | 9.35 | –
40 | COc1ccc(CC2NCCc3c2[nH]c2c(C)c(C)ccc32)cc1OC (stereo unspecified) | 10.1 | Ratio [2]: 115; Ratio (Rattus norvegicus): 102; Ki [3]: 8.71 nM; Ki [5]: 7.76 nM
41 | COc1ccc(CC2NCCc3c2[nH]c2ccccc32)cc1 (stereo unspecified) | 8.09 | –
42 | COC1=CC=C(CC2NCCc3c2n(C)c2ccc(C)cc32)CC1OC (stereo unspecified) | < 7.52 | –
43 | COc1ccc(CC2NCCc3c2[nH]c2ccccc32)c(Cl)c1OC (stereo unspecified) | 9.27 | –
44 | c1ccc2cc(CC3NCCc4c3[nH]c3ccccc43)ccc2c1 (stereo unspecified) | 7.84 | –
45 | COc1ccc(C2NCCc3c2[nH]c2ccccc32)cc1OC (stereo unspecified) | < 6.53 | –
46 | Cc1ccc2[nH]c3c(c2c1)CCNC3Cc1cccc(C(F)(F)F)c1 (stereo unspecified) | 8.91 | –
47 | COc1ccc2c3c([nH]c2c1)C(Cc1ccc(OC)c(OC)c1)NCC3 (stereo unspecified) | 7.31 | –
48 | CCc1ccc2[nH]c3c(c2c1)CCNC3Cc1ccc(OC)c(OC)c1 (stereo unspecified) | 9.46 | –
49 | COc1cc(CC2NCCc3c2[nH]c2ccc(C)cc32)cc(I)c1OC (stereo unspecified) | 8.12 | –
50 | COc1ccc(CC2NCCc3c2[nH]c2ccc(Cl)cc32)cc1OC (stereo unspecified) | 8.36 | –
51 | COc1ccc(CC2NCCc3c2[nH]c2ccc(OCc4ccccc4)cc32)cc1OC (stereo unspecified) | 6.73 | –
52 | COc1ccc(CC2(C)NCCc3c2[nH]c2ccc(C)cc32)cc1OC (stereo unspecified) | < 7.52 | –

Row | Structure (SMILES) | -Log KB [1] | further results
53 | Cc1cc(Br)c2c(c1)C1CCNC(Cc3cccc4ccccc34)C1N2 (stereo unspecified) | 8.82 | –
54 | COc1ccc(CC2NCCc3c2[nH]c2cc(C)cc(C)c32)cc1OC (stereo unspecified) | 9.34 | –
55 | COc1ccc(CC2NCCc3c2[nH]c2ccc(C)cc32)c([N+](=O)[O-])c1OC (stereo unspecified) | 9.16 | –
56 | COc1ccc(CC2NCCc3c2[nH]c2c(Br)cc(C)cc32)cc1OC (stereo unspecified) | 8.92 | –
57 | COc1ccc(CC2NCCc3c2[nH]c2ccc(SC)cc32)cc1OC (stereo unspecified) | 9.56 | –
58 | COc1ccc(CC2NCCc3c2[nH]c2ccccc32)cc1OC (stereo unspecified) | 9.17 | Ratio [2]: 97.7; -Log KB [6]: 7.43; Ratio (Rattus norvegicus): 186; Ki [3]: 66.1 nM; Ki [5]: 126 nM
59 | COc1ccc(CC2c3[nH]c4ccc(C)cc4c3CCN2C)c(Cl)c1OC (stereo unspecified) | 8.4 | –
60 | COc1ccc(CC2NCCc3c2[nH]c2ccc(-c4ccccc4)cc32)cc1OC (stereo unspecified) | < 7 | –
61 | COc1cc(CC2NCCc3c2[nH]c2ccc(C)cc32)cc(N)c1OC (stereo unspecified) | 8.89 | –
62 | COc1ccc(CC2NCCc3c2[nH]c2ccc(C)cc32)c(Br)c1OC (stereo unspecified) | 9.7 | Ratio [2]: 83.2; Ratio (Rattus norvegicus): 93.3; Ki [3]: 16.6 nM; Ki [5]: 18.6 nM
63 | COc1ccc(CC2NCCc3c2[nH]c2c3ccc3ccccc32)cc1OC (stereo unspecified) | 9.22 | –
64 | Cc1ccc2c(c1Br)NC1C(Cc3cccc4ccccc34)NCCC21 (stereo unspecified) | 8.56 | –
65 | COc1ccc(CC2NCCc3c2[nH]c2ccc(C)cc32)c(N)c1OC (stereo unspecified) | 9.02 | –
66 | c1ccc2c3c([nH]c2c1)C(Cc1ccc2c(c1)OCO2)NCC3 (stereo unspecified) | 8.4 | –
67 | COc1ccc(CC2NCCc3c2[nH]c2ccc(C)cc32)c(Cl)c1OC (stereo unspecified) | 9.8 | -Log KB [7]: 8.14; Ki [3]: 19.5 nM
68 | Cc1ccc2[nH]c3c(c2c1)CCNC3Cc1ccc(C)c(C)c1 (stereo unspecified) | 9.06 | –
69 | COc1ccc(CC2NCCc3c2[nH]c2c(C)cc(C)cc32)cc1OC (stereo unspecified) | 9.61 | –
70 | Cc1ccc2[nH]c3c(c2c1)CCNC3Cc1ccc(F)c(F)c1 (stereo unspecified) | 8.47 | –
71 | COc1ccc2[nH]c3c(c2c1)CCNC3Cc1ccc(OC)c(OC)c1 (stereo unspecified) | 8.48 | –
72 | CCc1ccc2c(c1)C1CCNC(Cc3cccc4ccccc34)C1N2 (stereo unspecified) | 9.65 | –
73 | COc1ccc(CC2NCCc3c2[nH]c2c(Br)c(C)ccc32)cc1OC (stereo unspecified) | 9.02 | Ratio [2]: 3.09; Ratio (Rattus norvegicus): 2.14; Ki [3]: 2.95 nM; Ki [5]: 2.04 nM
74 | COC(=O)[C@@H]1[C@H]2C[C@H]3c4[nH]c5ccccc5c4CCN3C[C@@H]2CC[C@@H]1O | 6.92 | -Log KB [8]: 6.37
75 | Cn1ccc2cc3c(cc21)CCN3C(=O)Nc1cccnc1 | 8.48 | –
76 | COc1cccc(CC2NCCc3c2[nH]c2ccccc32)c1 (stereo unspecified) | 8.04 | –
